# Screens (PubChem)
# In the library only some 3.7% were active in any assay of this set; here they are far more common.
# KCNQ1 pot: potentiators or activators of KCNQ1 channel, primary screen, cell-based, thallium flux, high-throughput. CHO-K1 KCNQ1, thallium flux FluxOR fluorescence; hits give high values. B-score at 10 µM. 310,000 tested, 0.35% active. AID 2648, 2010;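 active = fluorescence ratio B-score, a plate-corrected score, at least three library SD, with initial intensity B-score within 5 SD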
#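 assay system = CHO-K1 cells stably expressing KCNQ1 | medium = assay buffer, equal DMSO in all wells | timing = 37 °C overnight plating, 90-min dark dye load, 20-min compound pretreatment | measured by = kinetic FluxOR thallium fluorescence, 10-s 1-Hz baseline, 110-s post-stimulus read | measure = fluorescence change relative to baseline, converted to B score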
# Kir21 block: inhibitors of mouse Kir2.1 inward-rectifier potassium channel; Inward rectifier potassium channel 2 (Mus musculus), P35561; HEK293-Kir2.1, FluxOR thallium flux fluorescence; hits give low values; B-score at 10 µM; 310,000 tested, 0.85% active; AID 1672, 2009;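 active = fluorescence ratio B-score at or below minus 3 SD of library scores, with starting-brightness B-score within 2 SD, cut at about -4.2 in these data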;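 note: channel flux triggered by added potassium and thallium sulfate stimulus; B-score of peak minus minimum fluorescence over baseline after thallium stimulus; more negative B-score means stronger Kir2.1 block with less thallium influx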
# hERG rescue: hERG rescue from dofetilide block, primary screen, cell-based, CHO-hERG, FluxOR thallium flux, dofetilide IC70 | activation (rescue from dofetilide block), less the hit threshold, % at 10 µM | Voltage-gated inwardly rectifying potassium channel KCNH2 (Homo sapiens), Q12809 | dofetilide IC70 present | 310,000 tested, 0.51% active;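 active = activation above the mean of controls blocked by dofetilide plus 5 SD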;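 note: thallium influx through hERG after potassium depolarization seen as dye fluorescence rise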
# KCNK9 inh: KCNK9 potassium channel inhibitors, primary screen, HEK293 cells, thallium flux; AID 488922, 2010; 310,000 tested, 1.2% active; Potassium channel subfamily K member 9 (Homo sapiens), Q9NPC2; FluxOR thallium flux fluorescence; hits give low values; B-score at 10 µM;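 active = ratio B-score over 3 SD below the library mean, with starting fluorescence within 5 SD of its mean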;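 note: negative B-score means less thallium flux so channel inhibition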
# KCNK3 block: human KCNK3 channel inhibitors, primary screen, CHO cells, FluxOR thallium flux, B-score; Potassium channel subfamily K member 3 (Homo sapiens), O14649; B-score at 10 µM; AID 602410, 2012; 340,000 tested, 0.84% active; FluxOR fluorescence; hits give low values;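 active = B-score under library mean minus 4 SD, starting fluorescence ratio at most library mean plus 5 SD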;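 note: more negative B-score means stronger inhibition of thallium flux through KCNK3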
# KCNQ1 inh: inhibitors of human KCNQ1 channel, primary screen, cell-based, thallium flux, high-throughput | Potassium voltage-gated channel subfamily KQT member 1 (Homo sapiens), P51787 | CHO-K1 KCNQ1, FluxOR thallium flux fluorescence; hits give high values | B-score at 10 µM | 310,000 tested, 1.3% active;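 active = compounds whose thallium flux B-score, printed positive for inhibition, exceeds three library SD while starting fluorescence stays within three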;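 note: channel opened by potassium depolarization with thallium stimulus after 20 min compound exposure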
# KCNQ1 inh valid: KCNQ1 potassium channel inhibitors, confirmation, cell-based, Tl flux, duplicate; shares compounds with KCNQ1 inh; 1,600 tested, 93% active; inhibition, % at 10 µM; KCNQ1 cell line, FluxOR thallium flux fluorescence;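 active = primary screen active, with duplicate mean exceeding buffer control mean plus 3 SD of buffer wells, cut at about 28% in these data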;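 note: 0% = buffer control ratio and 100% = XE991 inhibitor control ratio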
# CHO KCNQ1 ctr: thallium flux effects in parental CHO cells, counter-screen for KCNQ1 inhibitor project, cell-based, Tl flux; shares compounds with KCNQ1 inh; 1,600 tested, 21% active; fluorescence ratio (Tl flux) at 10 µM; parental CHO-K1, FluxOR thallium flux fluorescence ratio; hits give low values; zero means no signal rise above baseline; AID 588366, 2011;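 active = mean of duplicate thallium-flux fluorescence ratios in parental host cells more than 5 SD below the buffer control mean, cut at about 0.38 in these data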;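 note: ratio is peak minus minimum fluorescence divided by baseline fluorescence; actives read low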
# KCNQ1 ephys val: KCNQ1 channel inhibitors, confirmation, orthogonal assay, cell-based, automated electrophysiology; calls only at 10 µM; KCNQ1-CHO cells, automated patch clamp current; 490 tested, 20% active; shares compounds with KCNQ1 inh;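 active = KCNQ1 current drop exceeding 3 SD of negative control wells, seen in both duplicate runs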;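 note: steady state current during a 2 s step from -80 to +40 mV; negative values mean current inhibition and positive values mean potentiation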
# KCNQ2 inh: KCNQ2 channel inhibition, selectivity assay for KCNQ1 inhibitor project, cell-based | shares compounds with KCNQ1 inh | KCNQ2 cells, FluxOR thallium flux fluorescence | inhibition, % at 10 µM | 1,600 tested, 71% active;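 active = mean percent inhibition of the KCNQ2 thallium signal more than 5 SD above the buffer-only control wells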;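 note: KCNQ2 expressed in CHO cells; 0% = buffer control wells and 100% = XE-991 inhibitor control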
# KCNQ1 KCNE1 spec: KCNQ1/KCNE1 channel inhibition, selectivity assay for KCNQ1 inhibitor project, CHO-K1 cells, thallium flux, FluxOR | inhibition, % at 10 µM | FluxOR thallium flux fluorescence | AID 652147, 2013 | 1,600 tested, 77% active | shares compounds with KCNQ1 inh;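 active = mean percent inhibition of duplicate wells above the buffer-only control mean plus 3 SD of those controls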;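 note: 0% = buffer only wells and 100% = XE-991 inhibitor control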
# Numbers without * were called inactive; i = inactive; . = no result shown; + = active, no number.
SMILES,KCNQ1 pot,Kir21 block,hERG rescue,KCNK9 inh,KCNK3 block,KCNQ1 inh,KCNQ1 inh valid,CHO KCNQ1 ctr,KCNQ2 inh,KCNQ1 KCNE1 spec,others
CCN(CC)c1ccc(/C=N/N2CCOCC2)c(O)c1,i,-0.3,-7,i,i,i,.,.,.,.,
Cc1cc(C(=O)NC2CCCc3c2cnn3-c2cccc(C)c2C)n(C)n1 (centres undefined),i,0.02,-20,i,i,16*,84*,0.5,60%*,46%*,
CCc1ccc(S(=O)(=O)NCCc2csc(-c3cccnc3)n2)s1,i,-2.4,-9,i,i,i,.,.,.,.,
CC(C)c1cc(C(=O)NNC(=S)NCc2ccco2)c(O)c(C(C)C)c1,i,0.39,-18,i,i,i,.,.,.,.,
COc1ccc(CN(C)C(=O)/C=C/c2ccc(S(=O)(=O)N3CCCCCC3)cc2)cc1,.,.,.,.,i,.,.,.,.,.,
Cc1onc(-c2ccccc2Cl)c1C(=O)Nc1nnc(-c2ccc(F)cc2)s1,i,0.81,-8,i,i,i,.,.,.,.,
O=C(Nc1ccc(OC(F)(F)F)cc1)Oc1ccccc1N1CCCCC1,i,-0.99,-19,i,i,9*,82*,0.48,i,40%*,
Cc1nc(NC(=O)c2ccccc2)sc1-c1csc(NCc2ccccc2)n1,i,-0.31,-19,i,i,i,.,.,.,.,
Cc1ccc(-n2cc(-c3ccccc3)c3c(N4CCOCC4)ncnc32)cc1,i,1.1,-12,i,i,12*,94*,0.42,107%*,134%*,KCNQ1 ephys val=i
CC(=O)c1ccc(S(=O)(=O)N2CCC3(CC2)CC(=O)c2ccccc2O3)cc1,i,0.24,-7,i,i,i,.,.,.,.,
CC(NCC(=O)Nc1cc(S(=O)(=O)N2CCOCC2)ccc1Cl)c1ccc(Cl)cc1Cl (centres undefined),i,0,-13,i,i,7*,70*,0.43,60%*,92%*,
ClCc1nc2ccccc2n1Cc1ccccc1,i,-5,-15,i,i,7*,0,0.45,84%*,i,
C/C(O)=c1/ccc2cccc3nc(C)nc1c23,i,-9,-28,i,i,8*,117*,0.25*,i,i,
O=C(Nc1ccc(O)cc1)c1ccccc1OCc1ccccc1,i,-2.4,-2,i,i,i,.,.,.,.,
